Data: article PMC3129977 (ACS chemical neuroscience, 2011)

How the values were obtained:
[1] = molecular target: T1, aggregated Aβ42 peptides (Homo sapiens, UniProt P05067); conditions: earlier report; cited from earlier work
[2] = molecular target: Aβ plaques in brain sections from an AD patient (Homo sapiens, UniProt P05067); test: Staining of frozen human brain tissue sections; conditions: 60 μM probe in PBS, 30 min
How it was run: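 Frozen AD brain sections were dried for 1 h, passed through 100%, 95% and 70% ethanol (5 min each), rinsed in water, and equilibrated 15 min in PBS. Probe was diluted 1:50 from 3 mM PBS stock to 60 μM final and applied for 30 min at room temperature. Sections were PBS-washed, coverslipped and imaged by epifluorescence. Plaque/background intensity was normalized to a reference probe, as mean ± SD, n = 10 measurements per probe.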

[3] = molecular target: T1, aggregated Aβ42 peptides; test: Fluorescence studies with aggregated Aβ peptides; format: binding
[4] = free probe 4 μM, 5% DMSO in nanopure water, before mixing with aggregated Aβ42
[5] = probe 4 μM after mixing with aggregated Aβ42 (5 μM)

T1 sequence (P05067 672-713 limits assumed): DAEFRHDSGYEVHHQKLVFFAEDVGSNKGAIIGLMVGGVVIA
Aβ plaques in brain sections from an AD patient, sequence (P05067 672-711 limits assumed): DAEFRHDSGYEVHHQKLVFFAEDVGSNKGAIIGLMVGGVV

COCCOCCOCCOC(=O)/C(C#N)=C/c1ccc2cc(N3CCCCC3)ccc2c1 [Compound 6]
Fluorescence change upon binding to Aβ fibrils [1]: large increase in fluorescence intensity
Fluorescence contrast between plaques and surrounding tissue [2]: weaker observed contrast
Staining of Aβ plaques [2]: stained
Em. max before [3, 4]: 590 nm
Exc. max before [3, 4]: 415 nm
Em. max after [3, 5]: 545 nm
Exc. max after [3, 5]: 410 nm
Fold increase in emission intensity upon association with aggregated Aβ42 ([3]; probe 4 μM, aggregated Aβ42 5 μM): 7.7 fold
